The source of these data is ChEMBL document CHEMBL1121599, “Synthesis and analgesic activity of some 5-(4-hydroxyphenyl)-2-azabicyclo[3.2.1]octanes” (J Med Chem, 1980).

Each structure is given as a SMILES string.

In test [1] the test system is Mus musculus. Put plainly: Tested in vivo for the analgesic activity by measuring the inhibition of phenyl-p-quinone- induced writhing (PQW) in mice upon subcutaneous administration; 7.2-21.9. It is filed as functional. The following applies: sc. In short, it runs like this:
(§1)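 Compounds were given as racemic hydrobromide salts. The vehicle, also used as the control in both the tail-flick and the phenylquinone writhing tests, was distilled water with a few drops of Tween 80.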

The target in a further test is Opioid receptor (Rattus norvegicus, UniProt P33533+P34975+P33535). Put plainly: Tested for In vitro binding constant for Opioid receptors by measuring the inhibition of stereospecific binding of [3H]naloxone in rat brain homogenates. Type of test: tissue-based.
Test [2] deals with Mus musculus. Put plainly: Tested in vivo for the analgesic activity by measuring the delay in response to noxious heat stimuli (D'Amour-Smith tail-flick method) in mice upon subcutaneous administration. Type of test: functional. The following applies: sc. In short, it runs like this: as §1
Test [3] relates to Mus musculus. Put plainly: Tested in vivo for the analgesic activity by measuring the inhibition of phenyl-p-quinone- induced writhing (PQW) in mice upon subcutaneous administration; 0.20-0.36. It is filed as functional. The conditions noted are these: sc. In short, it runs like this: as §1
The test system of test [4] is Mus musculus. Put plainly: Tested in vivo for the analgesic activity by measuring the inhibition of phenyl-p-quinone- induced writhing (PQW) in mice upon subcutaneous administration; 3.2-4.4. Type of test: functional. The following applies: sc. The essentials:
as §1

Test [5] deals with Mus musculus. Put plainly: Tested in vivo for the analgesic activity by measuring the inhibition of phenyl-p-quinone- induced writhing (PQW) in mice upon subcutaneous administration; 2.6-3.4. The conditions noted are these: sc. Type of test: functional. The essentials: as §1
Test [6] relates to Mus musculus. Put plainly: Tested in vivo for the analgesic activity by measuring the inhibition of phenyl-p-quinone- induced writhing (PQW) in mice upon subcutaneous administration; 2.2-2.7. The following applies: sc. Type of test: functional. The essentials:
as §1

Test [7] deals with Mus musculus. Put plainly: Tested in vivo for the analgesic activity by measuring the delay in response to noxious heat stimuli (D'Amour-Smith tail-flick method) in mice upon subcutaneous administration; 7.4-24.4. Type of test: functional. The following applies: sc. In short, it runs like this: as §1
Test [8] deals with Mus musculus. Put plainly: Tested in vivo for the analgesic activity by measuring the inhibition of phenyl-p-quinone- induced writhing (PQW) in mice upon subcutaneous administration; 2.1-2.9. It is filed as functional. The following applies: sc. In short, it runs like this: as §1
The species named for test [9] is Mus musculus. Put plainly: animal or person. The conditions noted are these: sc.

For `CN1CCC2(c3ccc(O)cc3)CCC1C2` (stereo not drawn), the ED50 with Mus musculus [1] was 10.8 mg/kg; with Mus musculus [2], over 25 mg/kg. Further, on Opioid receptor, the IC50 came out at 7290 nM.
Regarding `O=C(CCCN1CCC2(c3ccc(O)cc3)CCC1C2)c1ccc(F)cc1` (stereo not drawn), the ED50 is 0.27 mg/kg in the test with Mus musculus [3] and over 25 mg/kg in the test on Mus musculus [2]. The molecule also showed an IC50 on Opioid receptor of 268 nM.
`CCCN1CCC2(c3ccc(O)cc3)CCC1C2` (stereo not drawn): the ED50 is 3.7 mg/kg in the test with Mus musculus [4] and over 25 mg/kg in the test on Mus musculus [2]. Further, the IC50 at Opioid receptor was found to be 6980 nM.
`Oc1ccc(C23CCC(C2)N(CC2CC2)CC3)cc1` (stereo not drawn): the 50% effective dose (ED50) in the test on Mus musculus [5] is 3 mg/kg; with Mus musculus [2] it was over 25 mg/kg. The molecule further displayed an IC50 at Opioid receptor of 2780 nM.
Take `Oc1ccc(C23CCC(C2)N(CCc2ccccc2)CC3)cc1` (stereo not drawn): the ED50 was 2.5 mg/kg with Mus musculus [6] and over 25 mg/kg with Mus musculus [2]. At Opioid receptor, this molecule returned an IC50 of 340 nM.
In the case of `CC(C)=CCN1CC[C@]2(C)c3cc(O)ccc3C[C@H]1[C@H]2C` [(+)-PENTAZOCINE], the results for the ED50 in the test on Mus musculus [7] and in the test on Mus musculus [8] were 14.6 mg/kg and 2.4 mg/kg, respectively.
Turning to `CN1CC[C@]23c4c5ccc(O)c4O[C@H]2[C@@H](O)C=C[C@H]3[C@H]1C5` [MORPHINE], it took a dose of 0.68 mg/kg to reach the 50% effect level in the test listed under Mus musculus [9] (ED50).
